Series [1] deals with Nucleic Acid. Briefly: Inhibition of [3H]thymidine incorporation into proliferating L1210 cells. The format is functional, cell-based. The following applies: Mus musculus. The essentials:
(§1)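 Actively growing L1210 cells in culture were exposed to drug, which was first dissolved in Me2SO and diluted to 1% Me2SO final. Incorporation of [3H]thymidine into DNA or [3H]uridine into RNA was measured. ED50 is the drug concentration giving 50% inhibition.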
On the technique in general: Incorporation of labelled thymidine or its analogues reports DNA synthesis.

Series [2] deals with Calf thymus DNA. Kind of series: Change in thermal denaturation temperature of calf thymus DNA. The format is nucleic-acid assay. Conditions: Bos taurus. The essentials:
(§2)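 Calf thymus DNA with drug at 5.2 X 10^-6 M in 0.01 M phosphate buffer pH 7 containing EDTA and 5% Me2SO. ΔTm is the thermal denaturation temperature of the DNA–drug complex minus that of DNA alone. Values <1 count as insignificant binding.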

Series [3] concerns Mus musculus. Briefly: Antitumor activity against mice baering P388 leukemia (10e6 cells) implanted ip on day 0, after treatment with single ip dose 0.25 mg/kg on day 1. The format is functional. Conditions: route intraperitoneal. The essentials:
(§3)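 Mice implanted ip with 10^6 P388 leukemia cells on day 0, then dosed ip either once on day 1 or on days 5, 9 and 13 once the tumour was systemic. Efficacy is T/C, the mean survival time of treated over control mice, expressed as %. T/C > 120% counts as active. The optimum dose is reported.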

The test system of series [4] is Nucleic Acid. Briefly: Inhibition of [3H]uridine incorporation into proliferating L1210 cells. The format is functional, cell-based. The following applies: Mus musculus. In a few lines:
as §1

Series [5] has as its system Mus musculus. Briefly: Antitumor activity against mice baering P388 leukemia (10e6 cells) implanted ip on day 0, after treatment with three ip doses (50 mg/kg) on day 5,9,13 when tumor became systemic. The class given is functional. In a few lines: as §3
Series [6] is described as follows: Partition coefficient (log P) was the log of ratio of concentration in octanol / water partitioned concentration in phosphate buffer at pH 7.4. The format is physicochemical.
Series [7] deals with Calf thymus DNA. Briefly: (§4) Effect on thermal denaturation temperature (delta Tm) of helical DNA. The following applies: Bos taurus. The class given is nucleic-acid assay. The essentials:
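ΔTm was taken as the Tm of the drug–calf thymus DNA complex minus the Tm of DNA alone. Drug was at 5.2 × 10^-6 M in 0.01 M phosphate buffer (pH 7) containing EDTA and 5% Me2SO. Values below 1 were considered insignificant binding.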

Series [8] has as its system Mus musculus. Briefly: Antitumor activity against mice baering P388 leukemia (10e6 cells) implanted ip on day 0, after treatment with single ip dose 0.05 mg/kg on day 1. The format is functional. Conditions: route intraperitoneal. In a few lines:
as §3

The subject of series [9] is Mus musculus. Kind of series: Antitumor activity against mice baering P388 leukemia (10e6 cells) implanted ip on day 0, after treatment with three ip doses (0.2 mg/kg) on day 5,9,13 when tumor became systemic. The class given is functional. The essentials:
as §3

Series [10] relates to Mus musculus. Kind of series: Antitumor activity against mice baering P388 leukemia (10e6 cells) implanted ip on day 0, after treatment with single ip dose 0.4 mg/kg on day 1. The following applies: route intraperitoneal. The format is functional.
The test system of series [11] is Mus musculus. Briefly: Antitumor activity against mice bearing B16 melanoma implanted ip on day 0, after treatment with three ip doses 10 mg/kg on day 1,5,9 when tumor had become systemic. The following applies: route intraperitoneal. The class given is functional.
The subject of series [12] is Mus musculus. Briefly: Antitumor activity against mice bearing L1210 leukemia implanted ip on day 0, after treatment with single ip dose 10 mg/kg on day 1. The class given is functional. The following applies: route intraperitoneal.
Series [13] relates to Mus musculus. Briefly: Antitumor activity against mice bearing P388 leukemia implanted ip on day 0, after treatment with single iv dose 10 mg/kg on day 1. The class given is functional.
Series [14] concerns Mus musculus. Kind of series: Antitumor activity against mice bearing P388 leukemia implanted ip on day 0, after treatment with three po doses on day 1,5,9 when the tumor had become systemic; Inactive. The class given is functional, organism-based.
The subject of series [15] is Mus musculus. Briefly: Antitumor activity against mice baering P388 leukemia (10e6 cells) implanted ip on day 0, after treatment with single ip dose 7.5 mg/kg on day 1. The format is functional. The following applies: route intraperitoneal.
Series [16] concerns Mus musculus. Briefly: Antitumor activity against mice baering P388 leukemia (10e6 cells) implanted ip on day 0, after treatment with three ip doses (8 mg/kg) on day 5,9,13 when tumor became systemic. The format is functional.
Series [17] has as its system Mus musculus. Kind of series: Antitumor activity against mice baering P388 leukemia (10e6 cells) implanted ip on day 0, after treatment with single ip dose 4.0 mg/kg on day 1. The class given is functional. Conditions: route intraperitoneal. The essentials:
as §3

Series [18] concerns Calf thymus DNA. The description is as §4. The format is functional. The following applies: Bos taurus. The essentials: as §2
In series [19] the test system is Mus musculus. Briefly: Antitumor activity (treated/control) against mice bearing B16 melanoma implanted ip on day 0, after treatment with 3 ip doses 0.0063 mg/kg on day 1,5,9 when tumor had become systemic. The class given is functional. The following applies: route intraperitoneal. The essentials: (§5)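 Mice tumour-implanted on day 0 as in the P388 ip screen. Dosing was iv for P388 (day 1), po for P388 (days 1, 5, 9), and ip for L1210 (day 1) and for B16 melanoma (days 1, 5, 9). Efficacy is T/C % of mean survival time of treated over control mice, at the optimum dose.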

The test system of series [20] is Mus musculus. Kind of series: Antitumor activity (treated/control) against mice bearing L1210 leukemia implanted ip on day 0, after treatment with single ip dose 0.025 mg/kg on day 1. The format is functional. Conditions: route intraperitoneal. In a few lines:
as §5

Series [21] relates to Mus musculus. Kind of series: Antitumor activity (treated/control) against mice bearing P388 leukemia implanted ip on day 0, after treatment with single iv dose 0.05 mg/kg on day 1. The class given is functional. The essentials:
as §5

The test system of series [22] is Mus musculus. Briefly: Antitumor activity (treated/control) against mice bearing P388 leukemia implanted ip on day 0, after treatment with three po doses 0.1 mg/kg on days1,5,9 when the tumor had become systemic. The format is functional. The essentials: as §5
Series [23] deals with Mus musculus. Briefly: Antitumor activity against mice baering P388 leukemia (10e6 cells) implanted ip on day 0, after treatment with three ip doses (0.5 mg/kg) on day 5,9,13 when tumor became systemic. The class given is functional.

The text below walks through data of ChEMBL document CHEMBL1122652, “Intensely potent morpholinyl anthracyclines” (J Med Chem, 1984).

Each structure is given as a SMILES string. The source made the active and inactive calls.

As a reminder, the ΔTm is the shift of the melting midpoint relative to a reference. What is called T/C is the result in the treated group divided by that in the control group, in per cent. Usually logD stands for lipophilicity at a set pH, counting ionised and neutral species.

Take `COc1cccc2c1C(=O)c1c(O)c3c(c(O)c1C2=O)C[C@@](O)(C(C)=O)CC3OC1CC(N2CCOCC2C#N)C(O)C(C)O1` (stereo not given in full): the ED50 in [1] turned out to be 0.012 µM; in series [4] it was 0.002 µM. Besides, the ΔTm in series [2] was 6.3 °C. Besides, the T/C in series [3] turned out to be 175%.
On to `COc1cccc2c1C(=N)c1c(O)c3c(c(O)c1C2=O)C[C@@](O)(C(O)CO)CC3OC1CC(N2CCOCC2)C(O)C(C)O1.Cl` (stereo not given in full), for which the ED50 in [1] was > 100 µM; in series [4], 24 µM. Besides, the ΔTm in series [2] came out at 1.6 °C. In series [5], the T/C was >161%. Besides, the logD in series [6] was 1.43.
For `COc1cccc2c1C(=O)c1c(O)c3c(c(O)c1C2=O)C[C@@](O)(C(C)O)CC3OC1CC(N2CCOCC2C#N)C(O)C(C)O1` (stereo not given in full), the values for the ED50 in series [1] and in series [4] were 0.019 µM and 0.002 µM, respectively. For the same compound, the ΔTm in series [2] is 4.2 °C.
Take `COc1cccc2c1C(=N)c1c(O)c3c(c(O)c1C2=O)C[C@@](O)(C(O)CO)CC3OC1CC(N2CCOCC2C#N)C(O)C(C)O1` (stereo not given in full): the ED50 in [1] was found to be 0.58 µM; in series [4], 0.075 µM. In addition, in [7], the ΔTm is 0.8 °C.
Consider `COc1cccc2c1C(=O)c1c(O)c3c(c(O)c1C2=O)C[C@@](O)(C(C)O)CC3OC1CC(N2CCOCC2)C(O)C(C)O1` (stereo not given in full), for which the ED50 in series [1] amounted to 2.2 µM; in series [4], 0.53 µM. Also, the ΔTm in [2] was 4.1 °C. Moreover, in series [6], the logD worked out at 2.03.
For the compound `COc1cccc2c1C(=O)c1c(O)c3c(c(O)c1C2=O)C[C@@](O)(C(O)CO)CC3OC1CC(N2CCOCC2C#N)C(O)C(C)O1` (stereo not given in full), the figures for the ED50 in series [1] and in series [4] were 0.021 µM and 0.003 µM, respectively. Besides, the ΔTm in series [2] was determined as 4.5 °C. For the same compound, the T/C in [8] amounted to 183%; in [9] it was 150%. Besides, in series [6], the logD is 1.56.
Take `COc1cccc2c1C(=O)c1c(O)c3c(c(O)c1C2=O)C[C@@](O)(C(O)CO)CC3OC1CC(N2CCOCC2)C(O)C(C)O1.Cl` (stereo not given in full): the ED50 in [1] came to 7.5 µM; in [4] it was 3.3 µM. The shift in melting temperature (ΔTm) in [2] amounted to 3.9 °C. The T/C in series [10] is given as >145%.
As to `COc1cccc2c1C(=O)c1c(O)c3c(c(O)c1C2=O)C[C@@](O)(C(=O)CO)C[C@@H]3O[C@H]1C[C@H](N)[C@H](O)[C@H](C)O1.Cl` [DOXORUBICIN HYDROCHLORIDE], the ED50 was found to be 1.6 µM in series [1] and 0.58 µM in [4]. Moreover, the ΔTm in series [2] came to 12.8 °C. In addition, the T/C in series [11] is 278%; in [12] it was 185%; in [13], 178%; in series [15], 252%; in series [16], 160%. Further, in series [14], the T/C entry is “inactive”.
For `COc1cccc2c1C(=N)c1c(O)c3c(c(O)c1C2=O)C[C@@](O)(C(=O)CO)CC3OC1CC(N2CCOCC2)C(O)C(C)O1.Cl` (stereo not given in full), the ED50 came out at 2.6 µM in series [1] and 1.3 µM in series [4]. The ΔTm in series [2] was determined as 4.3 °C. For the same compound, the T/C in [17] is on record as >215%. The logD in series [6] was determined as 1.8.
With `COc1cccc2c1C(=O)c1c(O)c3c(c(O)c1C2=O)C[C@@](O)(C(=O)CO)CC3OC1CC(N2CCOCC2C#N)C(O)C(C)O1` (stereo not given in full), the ED50 is 0.003 µM in [1] and 0.00053 µM in series [4]. Also, in series [18], the ΔTm came out at 8.7 °C. Also, the T/C is recorded as >148% in series [19], 164% in [20], 152% in [21] and >158% in series [22].
For the compound `COc1cccc2c1C(=O)c1c(O)c3c(c(O)c1C2=O)C[C@@](O)(C(C)=O)CC3OC1CC(N2CCOCC2)C(O)C(C)O1.Cl` (stereo not given in full), the ED50 in series [1] was found to be 0.76 µM; in [4], 0.1 µM. Moreover, in series [2], the ΔTm was determined as 6.6 °C. Also, the T/C in series [3] is 155%. In addition, in [6], the logD was determined as 2.31.
As for `COc1cccc2c1C(=O)c1c(O)c3c(c(O)c1C2=O)C[C@@](O)(C(C)=O)C[C@@H]3O[C@H]1C[C@H](N)[C@H](O)[C@H](C)O1.Cl` [DAUNORUBICIN HYDROCHLORIDE], the ED50 in series [1] came to 0.66 µM; in [4], 0.33 µM. In [2], the ΔTm is 10.5 °C. In series [16], the T/C was found to be 130%. Further, the logD in series [6] worked out at 0.66.
For the compound `COc1cccc2c1C(=O)c1c(O)c3c(c(O)c1C2=O)C[C@@](O)(C(=O)CO)CC3OC1CC(N2CCOCC2)C(O)C(C)O1.Cl` (stereo not given in full), the results for the ED50 in series [1] and in [4] were 0.71 µM and 0.17 µM, respectively. Also, in series [2], the ΔTm stood at 9.6 °C. The T/C in series [8] amounted to 182%. For the same compound, the logD in series [6] was 1.73.
For the compound `COc1cccc2c1C(=N)c1c(O)c3c(c(O)c1C2=O)C[C@@](O)(C(=O)CO)CC3OC1CC(N2CCOCC2C#N)C(O)C(C)O1` (stereo not given in full), the ED50 in [1] worked out at 0.031 µM; in series [4], 0.0047 µM. In series [7], the ΔTm came out at 3.2 °C. The same compound came in with a T/C in [23] of 157%. Further, the logD in series [6] came out at 1.97.
